Results on twelve compounds are retold here after ChEMBL document CHEMBL2069293, “Design, synthesis and evaluation of the inhibitory selectivity of novel trans-resveratrol analogues on human recombinant CYP1A1, CYP1A2 and CYP1B1” (Bioorg Med Chem, 2012).

Type in all cases: ADME
Data set [1] addresses T1, Cytochrome P450 1A2 (Homo sapiens, UniProt P05177).
T1 sequence (P05177 whole entry): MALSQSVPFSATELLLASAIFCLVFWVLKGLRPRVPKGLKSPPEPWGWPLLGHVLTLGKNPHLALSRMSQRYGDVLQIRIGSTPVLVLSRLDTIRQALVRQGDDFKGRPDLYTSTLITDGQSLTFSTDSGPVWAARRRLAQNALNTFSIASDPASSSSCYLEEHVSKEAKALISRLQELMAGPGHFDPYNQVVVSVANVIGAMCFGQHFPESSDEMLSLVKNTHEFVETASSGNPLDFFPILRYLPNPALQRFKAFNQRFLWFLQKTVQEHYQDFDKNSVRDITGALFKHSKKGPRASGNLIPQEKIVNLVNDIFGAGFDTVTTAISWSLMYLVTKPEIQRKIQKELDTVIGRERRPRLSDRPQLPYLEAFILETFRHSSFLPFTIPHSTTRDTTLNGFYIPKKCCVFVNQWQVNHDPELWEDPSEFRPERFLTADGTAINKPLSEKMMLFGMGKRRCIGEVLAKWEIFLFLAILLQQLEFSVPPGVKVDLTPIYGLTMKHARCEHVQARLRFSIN
As to the kind of experiment: Inhibition of human recombinant CYP1A2 by spectrophotometry based 7-ethoxyresorufin O-deethylation enzyme assay. In outline:
(§1)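 EROD assay: fresh DMSO solutions of test compound over various concentrations with 2 µM 7-ethoxyresorufin, 1.3 mM NADP+, 3.3 mM glucose-6-phosphate, 0.5 U/ml G6PDH, 3.3 mM MgCl2 in 100 mM potassium phosphate pH 7.4. Started with enzyme (1.25 pmol CYP1A1, or 5 pmol CYP1A2 or CYP1B1), 37 °C, 15 min. Resorufin fluorescence (ex 550/em 585) against resorufin standard. IC50 read graphically from % of control activity; three parallel experiments.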

The target in another data set is T2, Cytochrome P450 1A1 (Homo sapiens, UniProt P04798).
T2 sequence (P04798 whole entry): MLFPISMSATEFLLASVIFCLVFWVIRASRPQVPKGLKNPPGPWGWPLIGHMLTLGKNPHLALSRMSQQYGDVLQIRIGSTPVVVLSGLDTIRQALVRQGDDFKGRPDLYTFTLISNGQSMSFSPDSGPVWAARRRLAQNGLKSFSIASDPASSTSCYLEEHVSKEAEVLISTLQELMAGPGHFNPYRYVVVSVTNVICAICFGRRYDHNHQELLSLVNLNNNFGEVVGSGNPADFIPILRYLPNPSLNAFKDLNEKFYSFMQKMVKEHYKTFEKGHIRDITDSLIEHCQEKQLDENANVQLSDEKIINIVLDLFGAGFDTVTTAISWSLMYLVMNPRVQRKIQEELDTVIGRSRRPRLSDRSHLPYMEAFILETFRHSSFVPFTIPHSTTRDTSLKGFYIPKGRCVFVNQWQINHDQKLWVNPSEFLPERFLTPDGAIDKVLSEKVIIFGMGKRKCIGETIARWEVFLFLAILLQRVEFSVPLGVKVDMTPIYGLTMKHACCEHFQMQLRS
The experiment in a line: Inhibition of human recombinant CYP1A1 by spectrophotometry based 7-ethoxyresorufin O-deethylation enzyme assay. A digest of the protocol:
as §1

The next data set concerns the target T3, Cytochrome P450 1B1 (Homo sapiens, UniProt Q16678).
T3 sequence (Q16678 whole entry): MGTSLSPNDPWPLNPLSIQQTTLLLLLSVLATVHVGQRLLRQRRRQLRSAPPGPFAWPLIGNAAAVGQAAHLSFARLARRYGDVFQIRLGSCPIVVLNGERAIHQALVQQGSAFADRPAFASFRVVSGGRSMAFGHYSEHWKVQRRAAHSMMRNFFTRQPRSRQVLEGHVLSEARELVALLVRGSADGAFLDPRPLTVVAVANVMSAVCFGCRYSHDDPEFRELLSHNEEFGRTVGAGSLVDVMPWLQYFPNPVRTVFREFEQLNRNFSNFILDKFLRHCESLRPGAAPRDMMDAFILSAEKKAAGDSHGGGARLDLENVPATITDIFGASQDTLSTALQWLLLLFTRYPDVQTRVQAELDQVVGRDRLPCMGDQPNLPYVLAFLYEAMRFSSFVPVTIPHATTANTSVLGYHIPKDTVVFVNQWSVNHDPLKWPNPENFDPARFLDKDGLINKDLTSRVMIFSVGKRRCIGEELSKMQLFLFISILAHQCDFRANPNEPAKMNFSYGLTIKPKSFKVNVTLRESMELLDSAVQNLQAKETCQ
As to the kind of experiment: Inhibition of human recombinant CYP1B1 by spectrophotometry based 7-ethoxyresorufin O-deethylation enzyme assay. A digest of the protocol:
as §1

The subject of a further data set is CYP1A2 / CYP1A1. The experiment in a line: Selectivity ratio, ratio of IC50 for human recombinant CYP1A2 to IC50 for human recombinant CYP1A1. The note with it: recombinant CYP1A2 and recombinant CYP1A1, read-out: Ratio IC50.
The next data set deals with CYP1A2 / CYP1B1. The experiment in a line: Selectivity ratio, ratio of IC50 for human recombinant CYP1A2 to IC50 for human recombinant CYP1B1. As to conditions: recombinant CYP1A2 and recombinant CYP1B1, read-out: Ratio IC50.
For data set [2], the target named is T1, Cytochrome P450 1A2. The experiment in a line: Activity of human recombinant CYP1A2 assessed as NADPH oxidation level per pmol of CYP1A2 level at 10 uM by spectrophotometry. As to conditions: recombinant enzyme. A digest of the protocol:
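NADPH oxidation by human recombinant CYP1A2 (5 pmol/ml) in Tris buffer pH 7.4 with stilbene at 1–50 µM. Reaction started with 0.2 mM NADPH, 37 °C, 3 min. Absorbance at 340 nm read every 15 s; NADPH oxidized calculated with extinction coefficient 6.22 mM-1 cm-1.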

`COc1ccccc1/C=C/c1ccc(SC)cc1`: the IC50 (as a rule, the concentration that gives 50% inhibition) is 7500 nM at Cytochrome P450 1A2 [1], 1000 nM on Cytochrome P450 1A1 and 300 nM at Cytochrome P450 1B1. The selectivity ratio was 7.5 in the data set with CYP1A2 / CYP1A1 and 25 in the data set with CYP1A2 / CYP1B1. Also, on Cytochrome P450 1A2 [2], the Activity is less than 0.3 µM/min.
On to `COc1cccc(/C=C/c2ccc(SC)cc2)c1`, for which the values for the IC50 on Cytochrome P450 1A2 [1], at Cytochrome P450 1A1 and at Cytochrome P450 1B1 were 11500 nM, 1100 nM and 500 nM, respectively. Besides, the selectivity ratio in the data set with CYP1A2 / CYP1A1 is 10.5; with CYP1A2 / CYP1B1, 23. In addition, the Activity at Cytochrome P450 1A2 [2] is less than 0.3 µM/min.
On to `COc1ccc(/C=C/c2ccc(SC)cc2)cc1`, for which the IC50 on Cytochrome P450 1A2 [1] came to 23000 nM; on Cytochrome P450 1A1, 28000 nM; on Cytochrome P450 1B1 it was 5500 nM. The figures for the selectivity ratio in the data set on CYP1A2 / CYP1A1 and in the data set on CYP1A2 / CYP1B1 were 0.8 and 4.2, respectively. Moreover, the Activity at Cytochrome P450 1A2 [2] was less than 0.3 µM/min.
Take `COc1cccc(/C=C/c2ccc(SC)cc2)c1OC`: the IC50 stood at 22000 nM at Cytochrome P450 1A2 [1], 1800 nM at Cytochrome P450 1A1 and 1100 nM on Cytochrome P450 1B1. The selectivity ratio with CYP1A2 / CYP1A1 was 12.2; in the data set on CYP1A2 / CYP1B1, 20. In addition, at Cytochrome P450 1A2 [2], the Activity was less than 0.3 µM/min.
Take `COc1ccc(/C=C/c2ccc(SC)cc2)c(OC)c1`: the IC50 on Cytochrome P450 1A2 [1] is 8100 nM; on Cytochrome P450 1A1 it was 2400 nM; at Cytochrome P450 1B1 it was 2000 nM. Besides, the selectivity ratio with CYP1A2 / CYP1A1 turned out to be 3.4; with CYP1A2 / CYP1B1, 4.1. Moreover, the Activity on Cytochrome P450 1A2 [2] was less than 0.3 µM/min.
In the case of `COc1ccc(OC)c(/C=C/c2ccc(SC)cc2)c1`, the IC50 on Cytochrome P450 1A2 [1] came to 39500 nM; at Cytochrome P450 1A1, 3800 nM; on Cytochrome P450 1B1, 1100 nM. Further, the values for the selectivity ratio with CYP1A2 / CYP1A1 and in the data set on CYP1A2 / CYP1B1 were 10.4 and 35.9, respectively. In addition, on Cytochrome P450 1A2 [2], the Activity is less than 0.3 µM/min.
Regarding `COc1cc(/C=C/c2ccc(SC)cc2)cc(OC)c1`, the half-inhibitory concentration (IC50) came to 5000 nM on Cytochrome P450 1A2 [1], 1400 nM on Cytochrome P450 1A1 and 1500 nM on Cytochrome P450 1B1. Moreover, the values for the selectivity ratio with CYP1A2 / CYP1A1 and in the data set with CYP1A2 / CYP1B1 were 3.6 and 3.3, respectively. Further, the Activity on Cytochrome P450 1A2 [2] is less than 0.3 µM/min.
For the compound `COc1ccc(/C=C/c2ccc(SC)cc2)c(OC)c1OC`, the results for the IC50 on Cytochrome P450 1A2 [1], on Cytochrome P450 1A1 and on Cytochrome P450 1B1 were more than 50000 nM, 900 nM and 1000 nM, respectively. Besides, the selectivity ratio in the data set with CYP1A2 / CYP1A1 was more than 55.5; with CYP1A2 / CYP1B1, more than 50. For the same compound, on Cytochrome P450 1A2 [2], the Activity is less than 0.6 µM/min.
Regarding `COc1cc(OC)c(OC)cc1/C=C/c1ccc(SC)cc1`, the values for the IC50 at Cytochrome P450 1A2 [1], on Cytochrome P450 1A1 and on Cytochrome P450 1B1 were 15000 nM, 800 nM and 900 nM, respectively. In addition, the figures for the selectivity ratio with CYP1A2 / CYP1A1 and in the data set on CYP1A2 / CYP1B1 were 18.7 and 16.7, respectively. The Activity at Cytochrome P450 1A2 [2] came to 2.91 µM/min.
With `COc1cc(OC)c(/C=C/c2ccc(SC)cc2)c(OC)c1`, the IC50 is 6500 nM at Cytochrome P450 1A2 [1], 400 nM on Cytochrome P450 1A1 and 500 nM at Cytochrome P450 1B1. The selectivity ratio in the data set on CYP1A2 / CYP1A1 came out at 16.3; in the data set on CYP1A2 / CYP1B1 it was 17. Also, the Activity on Cytochrome P450 1A2 [2] is less than 0.3 µM/min.
Turning to `CSc1ccc(/C=C/c2ccccc2Cl)cc1`, the IC50 on Cytochrome P450 1A2 [1] is 14500 nM; on Cytochrome P450 1A1, 1000 nM; on Cytochrome P450 1B1, 300 nM. The selectivity ratio with CYP1A2 / CYP1A1 turned out to be 14.5; in the data set on CYP1A2 / CYP1B1, 48.3.
Turning to `COc1cc(/C=C/c2ccc(SC)cc2)cc(OC)c1OC`, the IC50 on Cytochrome P450 1A2 [1] amounted to 7000 nM; at Cytochrome P450 1A1, 3600 nM; on Cytochrome P450 1B1, 2600 nM. Besides, the values for the selectivity ratio in the data set on CYP1A2 / CYP1A1 and in the data set on CYP1A2 / CYP1B1 were 1.9 and 2.7, respectively. Moreover, the Activity on Cytochrome P450 1A2 [2] was 2.22 µM/min.
